Source: PubChem (several laboratories)
Shown are actives, neighbours in structure and some others; about 5.5% of the full set was active somewhere.
STAT1 inh: STAT1 signaling inhibitors, primary screen, cell-based, HTS, luciferase reporter. inhibition, % at 5.5 µM. AID 920, 2007. NIH 3T3 STAT1-luciferase reporter, IFN-gamma, luminescence. 0.35% of 200,000 active;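 active = inhibition above a set limit, the mean inhibition across all tested compounds plus 3 SD, cut at about 34% in these data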;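 note: 0% = IFN-gamma with DMSO and 100% = IFN-gamma with 300 µM nifuroxazide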
STAT3 act: IL-6 driven STAT3 reporter potentiators, primary screen, U3A cells, luciferase, luminescence, MLSCN library. AID 871, 2007. 0.91% of 190,000 active. IL-6 STAT3-luciferase reporter; 100% = signal with IL-6 EC80 alone. activation (% of control), % at 5.6 µM;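 active = activation above the screen-wide mean of compound activation plus 3 SD, cut at about 130% in these data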;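 note: 0% = background luminescence of wells with medium and substrate only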
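System – human U3A cells carrying STAT3-luciferase construct · Probe or stimulus – Interleukin-6, 33 ng/mL · Schedule – compound 1 h, then IL-6 6 h at 37 °C · Signal – luminescence from STAT3-driven luciferase reporter · Evaluation – percent of IL-6-only median luminescence · Benchmarks – IL-6-only high control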
HSV augment: enhancers of HSV replication in host cells, fold increase, host cell viability. HSV replication augmentation in cells. maximum fold increase. 0.005% of 220,000 active. AID 1956, 2009; in the data active = maximum fold increase above about 1.5; inconclusive = no clear call, values can overlap the other calls; tested in PC3 cells
STAT3 inh: IL-6 driven STAT3 reporter inhibitors, primary screen, U3A cells, luciferase, luminescence, MLSCN library. AID 862, 2007. inhibition, % at 5.5 µM. IL-6 STAT3-luciferase reporter; host cell line lacks STAT1. 0.89% of 190,000 active;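 active = inhibition above the mean inhibition across all screened compounds plus 3 SD, cut at about 44% in these data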;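 note: 0% = DMSO only wells and 100% = 100 µM nifuroxazide control wells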
KCC2 mod: KCC2 cotransporter modulators, thallium flux, primary screen, cell-based, HEK293 KCC2, FluoZin-2 fluorescence, MLSMR. B-score of Tl+ flux slope (higher = more flux/activation; lower = inhibition) at 10 µM. 2.2% of 190,000 active. Solute carrier family 12 member 5 (Homo sapiens), Q9H2X9. KCC2 cells, thallium flux FluoZin-2 fluorescence. AID 1456, 2008;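 active = thallium flux slope and its plate-corrected score both differing from the plate sample mean at a set confidence after two filtering rounds, in either direction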;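 note: slope of fluorescence scaled to starting intensity during 10 to 20 s after thallium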
Target sequence (Q9H2X9 whole entry, looked up): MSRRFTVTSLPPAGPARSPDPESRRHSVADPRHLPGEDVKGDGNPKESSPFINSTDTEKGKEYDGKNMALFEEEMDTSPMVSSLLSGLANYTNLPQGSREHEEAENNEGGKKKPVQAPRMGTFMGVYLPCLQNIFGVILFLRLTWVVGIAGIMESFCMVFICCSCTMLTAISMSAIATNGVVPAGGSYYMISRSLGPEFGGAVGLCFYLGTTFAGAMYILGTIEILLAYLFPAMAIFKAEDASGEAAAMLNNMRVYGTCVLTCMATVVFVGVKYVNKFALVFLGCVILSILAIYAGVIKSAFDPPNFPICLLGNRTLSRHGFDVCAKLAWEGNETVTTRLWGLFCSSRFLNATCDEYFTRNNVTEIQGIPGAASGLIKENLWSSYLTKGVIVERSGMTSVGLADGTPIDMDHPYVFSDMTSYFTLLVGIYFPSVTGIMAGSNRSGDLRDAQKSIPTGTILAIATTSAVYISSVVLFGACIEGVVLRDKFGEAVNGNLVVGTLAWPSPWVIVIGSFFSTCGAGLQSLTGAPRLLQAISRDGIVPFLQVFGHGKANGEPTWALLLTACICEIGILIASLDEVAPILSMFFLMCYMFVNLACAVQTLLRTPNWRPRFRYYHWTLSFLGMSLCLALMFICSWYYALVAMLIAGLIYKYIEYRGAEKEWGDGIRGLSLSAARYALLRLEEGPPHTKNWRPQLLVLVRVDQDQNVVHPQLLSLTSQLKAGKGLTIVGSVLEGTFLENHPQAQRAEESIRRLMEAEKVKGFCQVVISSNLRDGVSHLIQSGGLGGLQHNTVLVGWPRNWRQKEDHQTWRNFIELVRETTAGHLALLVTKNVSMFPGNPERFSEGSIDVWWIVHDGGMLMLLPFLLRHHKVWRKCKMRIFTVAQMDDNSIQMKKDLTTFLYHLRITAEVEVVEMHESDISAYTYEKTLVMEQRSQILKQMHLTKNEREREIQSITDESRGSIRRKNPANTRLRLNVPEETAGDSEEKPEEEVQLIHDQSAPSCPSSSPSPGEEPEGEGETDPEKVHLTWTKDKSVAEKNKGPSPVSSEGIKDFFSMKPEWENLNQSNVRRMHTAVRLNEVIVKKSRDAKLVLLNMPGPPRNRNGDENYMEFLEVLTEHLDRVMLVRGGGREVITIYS
STAT1 act: STAT1 signaling activators, primary screen, cell-based, HTS, luciferase reporter. NIH 3T3 STAT1-luciferase reporter, IFN-gamma, luminescence; 100% = IFN-gamma alone, no compound. activation (% of control), % at 5.5 µM. 2.6% of 200,000 active;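 active = activation above the screen-wide mean activation plus 3 SD, cut at about 130% in these data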;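 note: raw ratio to IFN-gamma control signal so 100% means no change and 0% no light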
Active calls of the source: *; i = inactive; u = inconclusive; x = no result shown.

SMILES | STAT1 inh | STAT3 act | HSV augment | STAT3 inh | KCC2 mod | STAT1 act
O=C1N(CC(=O)N2CCc3ccccc32)CCN1Cc1ccccc1Cl | -5 | 109 | i | -13 | -2 | 104
O=c1[nH]c(-c2ccccn2)nc2ccccc12 | -38 | 94 | i | 9 | 1 | 135*
Cc1cc(C)n(CCC(=O)N/N=C/c2ccc(Br)c([N+](=O)[O-])c2)n1 | x | x | i | x | -0.61 | x
COc1ccc(C(=O)Nc2ccc(Cl)c(Cl)c2)c(OC)n1 | -34 | 136* | i | -40 | -0.43 | 131*
Cc1ccc(C2=NCN(c3ccc(C(=O)O)cc3)C(=S)N2)cc1 | -37 | 106 | i | -5 | 0.9 | 136*
O=C1N/C(=C/c2ccc(N3CCCC3)cc2)C(=O)N1c1ccccc1 | -34 | 104 | i | -2 | -0.64 | 131*
O=c1c(Cl)c(N2CCN(c3ccc(F)cc3)CC2)cnn1-c1nc2ccccc2s1 | -45 | 103 | i | 0 | 0.23 | 140*
Cc1ccc2cccc(S(=O)(=O)Nc3ccc4c(c3)OCO4)c2n1 | -4 | 100 | i | 5 | -0.05 | 104
Cc1ccc(N=Cc2sc(O)c3ccccc23)c(C)c1 | -53 | 92 | i | 13 | x | 147*
CCOC(=O)C1=NN(C(=O)c2ccccc2)C(O)(c2ccc(C)cc2)C1 (stereo unspecified) | -2 | 99 | u | -2 | 52* | 102
COc1ccc(C)cc1-n1nnnc1SCC1CCCCO1 (stereo unspecified) | -2 | 111 | i | -5 | -0.059 | 102
CN(C)/C=C/C(=O)c1ccc(Cl)s1 | -6 | 99 | i | 6 | -0.1 | 104
CC(=O)c1cnc2cc(-c3ccc(Cl)cc3)nn2c1C | -41 | 101 | i | 6 | x | 138*
O=C(NCc1ccc2c(c1)OCO2)c1cccnc1Cl | -5 | 100 | i | 2 | -0.014 | 104
Clc1ccc(-n2ncc3c(NCc4cccs4)ncnc32)cc1 | -37 | 95 | i | 13 | x | 134*
CCN(CC)CCn1c(NC(=O)c2ccc(C(F)(F)F)cc2)nc2ccccc21 | -9 | 107 | i | -5 | 0.67 | 106
FC(F)(F)c1ccc(NC(=S)NCc2ccccc2)cc1 | 6 | 97 | i | 8 | 0.023 | 96
COc1ccc2c(c1)CC/C(=C\Nc1ccc3c(c1)OCO3)C2=O | -32 | 75 | i | 29 | x | 130*
O=C(COc1ccc(Cl)cc1)NCc1nnc(SCC(=O)Nc2ccccc2F)o1 | 3 | 99 | i | 12 | -0.012 | 97
Cn1nnnc1SCC(=O)Nc1ccc2c(c1)OCO2 | -49 | 100 | i | 4 | 0.42 | 141*
CC1(C)Cc2c(sc(NC(=O)Cc3ccccc3)c2C#N)CO1 | x | x | i | x | -0.02 | x
COC(=O)c1sccc1OCc1cccc(OC)c1 | -3 | 91 | i | 15 | -0.18 | 102
Cc1ccc(-c2nn(-c3ccccc3)cc2C(=O)Nc2ccc(C(=O)O)cc2)cc1 | -35 | 110 | i | -7 | -0.46 | 130*
Cc1nc(NC2=NCN(CCN3CCOCC3)CN2)nc2c(C)cccc12 | 0 | 176* | x | -89 | -0.48 | 100
Cc1cnc(C(=O)OCC(=O)N2c3ccccc3CC2C)cn1 (stereo unspecified) | -2 | 100 | i | 5 | x | 101
SMILES | STAT1 inh | STAT3 act | HSV augment | STAT3 inh | KCC2 mod | STAT1 act
Cc1cc(C(=O)N/N=C2\CC(=O)CC(C)(C)C2)c(C)n1-c1ccccc1 | 7 | 101 | i | 2 | 0.18 | 93
COc1ccc(C2=NN(S(C)(=O)=O)C(c3ccc4nccnc4c3)C2)cc1 (stereo unspecified) | -40 | 109 | i | -14 | 0.42 | 136*
O=C(NCCc1ccccc1)c1cccs1 | -45 | 94 | i | 7 | x | 142*
c1ccc(NC2=Nc3ccccc3CS2)cc1 | -41 | 104 | i | 2 | -0.66 | 138*
CC(=O)Nc1cccc(NC(=O)Nc2ccc(C(C)=O)cc2)c1 | 0 | 85 | i | 21 | -0.063 | 100
COc1cccc2sc(Nc3nc4ccc(NC(C)=O)cc4s3)nc12 | -35 | 104 | i | -5 | 0.059 | 132*
O=[N+]([O-])c1ccc(COn2nnc3ccccc32)cc1 | -20 | 88 | i | 19 | -0.3 | 115
Cc1cc(NC(=O)CCN2C(=O)C3C4C=CC(C4)C3C2=O)ccc1Br (stereo unspecified) | 3 | 95 | i | 12 | -0.059 | 96
CC1(C)CC(=NOC(=O)c2ccccc2)CC(C)(C)N1O | 11 | 97 | i | 2 | -0.0031 | 90
CCOC(=O)c1c(C)[nH]c(=S)c(C#N)c1-c1ccc(Cl)cc1 | -1 | 94 | i | 7 | 11* | 101
Cc1ccccc1C(=O)NCCSc1ccccc1 | -32 | 108 | i | -3 | -0.99 | 129*
COc1ccc(NC(=O)/C(Cl)=C(/Cl)S(=O)(=O)Cc2ccc(C)cc2)cn1 | -37 | 111 | i | -7 | -1.1 | 133*
COc1cc(NC(=O)Cn2ccsc2=N)cc(OC)c1 | x | x | i | x | 1.4 | x
O=C(NCCSc1ccccc1)c1ccccc1Cl | -45 | 113 | i | -12 | -0.42 | 141*
COCCn1c(SCC(=O)c2c[nH]c3ccccc23)nnc1-c1ccncc1 | 4 | 136* | i | -42 | -0.59 | 97
CC(C)CCCCCCNC(=S)Nc1ccc(S(=O)(=O)N2CCOCC2)cc1 | 2 | 95 | i | 9 | 0.95 | 98
Cc1nn(-c2ccccc2)c(N2CCCC2)c1/C=N/NC(=S)Nc1ccccc1F | -32 | 95 | i | 2 | 0.85 | 129*
CCNC(=S)N/N=C/c1c(Cl)cccc1Cl | -7 | 93 | i | 11 | 9.3* | 106
c1ccc(-c2noc(CC3CCCCC3)n2)cc1 | -40 | 98 | i | 10 | 0.094 | 136*
COCCCNC(=S)N1CCC(NC(=O)c2ccco2)CC1 | -5 | 111 | i | -7 | 0.37 | 104
Cc1cc(Br)c2c(c1)C(O)(N1CCCCC1C)C(=O)N2 (stereo unspecified) | -3 | 105 | x | 3 | 0.87 | 103
COc1ccc(-n2nc(C(=O)NCC(=O)N3CCN(c4ccccn4)CC3)c3ccccc3c2=O)cc1 | -41 | 105 | i | -2 | x | 137*
O=C(COc1ccc2ccccc2c1)Nc1ccc2c3c(cccc13)CC2 | -2 | 99 | i | 1 | -0.031 | 101
C/C(=N\N=C(N)N)c1ccc(Cl)cc1Cl | 6 | 100 | i | 2 | 0.36 | 93
COc1ccc2c(c1)[nH]c1c(N3CCN(Cc4ccc5c(c4)OCO5)CC3)ncnc12 | 32 | 40 | i | 77* | x | 71
O=C(C1CC(c2ccccc2O)=NO1)N1CCCCC1 (stereo unspecified) | -15 | 114 | i | -16 | x | 114
CCc1cccc(Nc2cnn(C34C[C@@H]5C[C@@H](CC(CC(=O)O)(C5)C3)C4)c(=O)c2Cl)c1 | -42 | 109 | i | -10 | 0.94 | 138*
